# Screening results from PubChem BioAssay.
# Diaph inh CS = diaphorase inhibitors and chemical oxidizers, primary screen, counter-screen for diaphorase-coupled primary assays, biochemical, uHTS, resorufin fluorescence | diaphorase resazurin-to-resorufin fluorescence, NADH, 16 min; bacterial (C. kluyveri) enzyme, not human | inhibition, % at 20 µM | 0.69% of 190,000 active;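 active = primary screen inhibition at 20 µM above a set limit, cut at about 50% in these data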;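 note: plate controls were DMSO with full reaction for no effect and wells lacking NADH for full effect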
#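 Detection: fluorescence of resorufin formed from resazurin, Ex 544/Em 590 nm; test system: Clostridium kluyveri diaphorase enzyme; amount: 0.14 U/mL diaphorase, enzyme working solution; times: 16-min room-temperature incubation before reading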
# ATG4B inhibitor = ATG4B protease inhibitors, primary screen, biochemical, fluorescence, uHTS | 0.51% of 340,000 active | ATG4B cleavage of LC3-PLA2, NBD-HPC fluorescence, 1 h | AID 504462, 2011 | inhibition, % at 8.33 µM; in the data active = inhibition above about 40%
# Target sequence (Q9Y4P1 whole entry, looked up): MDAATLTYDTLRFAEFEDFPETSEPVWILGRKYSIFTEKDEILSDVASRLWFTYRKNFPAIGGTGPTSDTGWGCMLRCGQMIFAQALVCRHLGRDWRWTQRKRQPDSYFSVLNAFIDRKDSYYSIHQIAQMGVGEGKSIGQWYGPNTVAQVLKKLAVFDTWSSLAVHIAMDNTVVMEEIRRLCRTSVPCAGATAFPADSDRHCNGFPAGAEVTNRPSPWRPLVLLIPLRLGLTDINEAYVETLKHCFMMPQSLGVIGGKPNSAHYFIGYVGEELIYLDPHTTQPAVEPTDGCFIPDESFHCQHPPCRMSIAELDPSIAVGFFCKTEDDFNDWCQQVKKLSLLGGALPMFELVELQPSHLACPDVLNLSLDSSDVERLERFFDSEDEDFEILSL
# HKDC1 inh = HKDC1 hexokinase inhibitors, primary screen, biochemical, fluorescence, uHTS; Q2TB90; recombinant HKDC1, G6PDH/diaphorase resazurin coupled fluorescence; 0.16% of 340,000 active; inhibition, % at 20 µM;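 active = inhibition above about 35% when tested at 20 µM, limit read from the data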;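 note: plate controls were DMSO wells with enzyme for no effect and DMSO wells lacking enzyme for full effect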
#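 Test system: recombinant HKDC1 (HK5) hexokinase enzyme, produced in-house; Amount: enzyme 5 µg/mL final; Buffer or medium: Tris pH 8.0 buffer with MgCl2, Tween-20, BSA, BME; Reagent: glucose and ATP substrates; Doses: 20 µM test compound, 1% DMSO; Incubation: 90 min reaction incubation at room temperature, dark; Detection: resorufin fluorescence at 613 nm.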
# CTSL1 counter = Fasciola hepatica cathepsin L1 inhibitors, primary screen, counter-screen for PFM18AAP inhibitor project, biochemical, QFRET, fluorogenic peptide substrate; recombinant F. hepatica cathepsin L1, Z-Leu-Arg-MCA fluorescence; inhibition, % at 5.96 µM; 0.49% of 300,000 active; AID 1906, 2009;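 active = inhibition above the mean of all tested compounds plus 3 SD, set per screening campaign, cut at about 17% in these data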;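 note: 0% = plate median of test compound wells and 100% = 1 µM Z-Phe-Ala-diazomethylketone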
# Diaph act CS = compounds boosting diaphorase resazurin reduction – biochemical, uHTS, resorufin fluorescence, counter-screen for diaphorase-coupled primary assays, primary screen | 0.005% of 190,000 active | activation factor at 20 µM | Diaphorase/resazurin coupled assay, 16 min; active compounds read high; 1 = vehicle wells, 0 = NADH-free wells;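 active = diaphorase activity raised at least twofold by the compound at 20 µM; inactive = activation factor below 2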
#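 Measured by – red resorufin fluorescence at 544/590 nm excitation/emission · Test system – Clostridium kluyveri diaphorase, purified enzyme · Incubation – reaction time 16 min, room temperature · Buffer or medium – 50 mM HEPES pH 7.4 with 4.542 mM MgCl2, 0.005% Tween 20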
# The depositor's hits bear a star; nt = no result shown. Shown are actives, neighbours in structure and some others; about 1.4% of the full set was active somewhere.
SMILES,Diaph inh CS,ATG4B inhibitor,HKDC1 inh,CTSL1 counter,Diaph act CS
C=CCNC(=S)NCC1COc2ccccc2O1 (stereo not given),15,0,9,-1,0.9
NC(=O)c1sc2nc3c(c(-c4ccco4)c2c1N)CCCC3,nt,13,-1,3,nt
CC(=O)c1cc2c(cc1NC(=O)c1ccco1)OCCO2,6,-3,-2,38*,0.9
Cc1ccc(-c2cnc3n2CCCCC3)cc1,4,-1,4,-4,1
CCOC(=O)C1=C(CSc2nc(C)cc(C)c2C#N)OC(N)=C(C#N)C1c1cccs1 (stereo not given),33,-14,8,22*,0.7
Cc1cccc(-n2c(=S)[nH]c3sc4c(c3c2=O)CCc2ccccc2-4)c1,70*,-10,6,nt,0.3
Nc1cc(CN2C(=O)c3ccccc3C2=O)cc(Cl)c1O,22,0,4,25*,0.8
O=C(CSCc1ccc(Cl)cc1Cl)Nc1ccc(O)cc1C(=O)O,nt,-7,4,-3,nt
CCOc1cc(N2CCOCC2)c(OCC)cc1NC(=O)COC(=O)c1cc(C)oc1C,10,-12,-1,41*,0.9
CCN(CC)c1ccc(N=Nc2nn(C)c(C)c2[N+](=O)[O-])cc1,22,35,0,2,0.8
O=C(C#Cc1ccccc1)c1cccc([N+](=O)[O-])c1,14,3,37*,4,0.9
CCn1ncc(S(=O)(=O)NCc2ccccc2Cl)c1C,nt,-4,-4,1,nt
COc1ccc(S(=O)(=O)N2CCC(C(=O)NCCC(=O)Nc3ccc(Cl)cc3)CC2)cc1,nt,-8,-6,9,nt
Cc1ccc(/C=C(\CCC(=O)O)c2nc3ccccc3s2)cc1[N+](=O)[O-],22,20,11,4,0.8
O=C(N/N=C/c1ccco1)c1cccc(N2CCCC2=O)c1,14,-3,-11,4,0.9
C[C@H](CO)N1C[C@H](C)[C@@H](CN(C)Cc2ccncc2)Oc2c(cccc2N(C)C)C1=O,nt,-8,6,nt,nt
CC(=O)n1cc([C@H]2C=C(C(=O)NCc3ccccc3)O[C@@H](OCc3ccc(CO)cc3)C2)c2ccccc21,44,-8,4,1,0.6
O=C(/C=C/c1ccc(O)c(O)c1)c1ccc(S(=O)(=O)N2CCCCCC2)cc1,52*,12,-2,-6,0.5
Cc1cc(C)n(CC(O)Cn2c(C)c(C)c3ccccc32)n1 (stereo not given),11,-8,3,19*,0.9
O=C1c2cccc3c(Nc4ccccc4Cl)c([N+](=O)[O-])cc(c23)C(=O)N1CCO,56*,-12,17,1,0.4
CCN(Cc1ccccc1)Cc1c(C)[nH]c2c(C)c(C)ccc2c1=O,18,-3,-4,48*,0.8
CCCN1CCN(CC(=O)Nc2nncs2)CC1,nt,-2,-4,1,nt
O=C(/C=C/c1ccccc1Cl)NC1CCS(=O)(=O)C1 (stereo not given),16,-4,-10,42*,0.8
Cc1ccc(NC(=O)c2sc(C)nc2C)c(C)c1,nt,4,5,18*,nt
O=C1c2ccccc2C(=O)N1Cc1cc(Cl)c(O)c([N+](=O)[O-])c1,nt,4,3,-3,nt
SMILES,Diaph inh CS,ATG4B inhibitor,HKDC1 inh,CTSL1 counter,Diaph act CS
O=C(CNC(=O)c1ccccc1)OC(C(=O)Nc1cc(C(F)(F)F)ccc1Cl)c1ccccc1 (stereo not given),22,-15,1,28*,0.8
Cc1ccc2[nH]c(=O)c(C(c3nnnn3CC3CCCO3)N3CCc4ccccc4C3)cc2c1 (stereo not given),63*,9,22,2,0.4
Cc1cc(C)nc(Nc2ccc(N3CCCC3)cc2)n1,29,-5,5,17*,0.7
COc1ccccc1CC(=O)Nc1ncc(C)s1,nt,2,2,-1,nt
C=CCn1c(SCC(=O)N2N=C(c3ccco3)CC2c2ccco2)nnc1-c1ccncc1 (stereo not given),74*,2,-8,-3,0.3
CCOC(=O)Cc1nn(Cc2ccc(Cl)cc2)c(=O)c2ccccc12,18,12,-2,18*,0.8
COc1ccc2cc(/C=C3\SC(=S)NC3=O)c(N3CCOCC3)nc2c1,58*,6,13,6,0.4
COc1cc(OC)cc(C(=O)NCc2cc(C)nc3ccccc23)c1,76*,4,14,1,0.2
Cc1ccc(NC(=O)CCl)cc1S(=O)(=O)N1CCCCCC1,12,-6,11,58*,0.9
C=CCn1ccc(O)c(Cc2ccc(Cl)cc2)c1=O,nt,4,-2,0,nt
COc1cc(/C=C/C(=O)OCC(=O)N(C)CC(=O)Nc2ccc(F)cc2)ccc1OC(F)F,nt,-6,-1,nt,nt
O=C1CC(CC(=O)N/N=C/c2ccccc2[N+](=O)[O-])=NN1,9,5,-10,18*,0.9
O=C(C[C@H]1C/C=C\CCCCC(=O)OC[C@H]2CCCN2C1=O)N[C@H](CO)Cc1ccccc1,nt,-6,-6,nt,nt
CCC(CO)Oc1cc(NC(=O)c2ccccc2Cl)c2ncn(C(C)C)c2c1 (stereo not given),nt,-6,6,nt,nt
O=S(=O)(c1cccc2ccccc12)N1CCC2CC1c1cc(Cl)ccc12 (stereo not given),nt,0,2,nt,nt
O=Cc1ccc(-c2cccs2)s1,nt,7,-6,nt,nt
COC(=O)CN(C#N)c1nc(N(C)C)nc(N(C)C)n1,1,-1,4,21*,1
CCOC(=O)c1ccc(N2CCOCC2)c(NS(=O)(=O)c2ccc(F)cc2)c1,nt,-3,4,-2,nt
Oc1ccc(CN2CCC(Cc3ccccc3)CC2)c2cccnc12,62*,9,-7,nt,0.4
COc1cc(C)c(C(=O)Oc2cc(C)c(C(=O)O)c(O)c2)c(O)c1,nt,-5,1,-1,nt
COc1ccccc1NC(=S)N(CCc1ccc(OC)c(OC)c1)Cc1ccccn1,12,-9,-2,18*,0.9
Cc1cc2oc(=O)cc(-c3ccccc3)c2c(C)c1-c1ccc(C#N)cc1,nt,-3,-3,nt,nt
COc1cc(CC(=O)OCC(=O)NC2CCCC2)cc(OC)c1OC,nt,-49,-6,nt,nt
Cc1ccccc1NC(=O)c1sc2nc3c(c(-c4ccco4)c2c1N)CCC3,53*,39,6,0,0.5
CC1(C)C=C2C(=NN(c3ccccc3)C(N)=C2C#N)CO1,nt,11,17,109*,nt
O=C(O)C/C(=C\c1cccc(NC(=O)c2ccccc2Cl)c1)c1nc2ccccc2s1,nt,11,13,3,nt
